According to ChEMBL document CHEMBL1151750, “The fourth molybdenum containing enzyme mARC: cloning and involvement in the activation of N-hydroxylated prodrugs” (J Med Chem, 2008):
One block for each molecule: values may come before it.

Columns and labels:
Type in all cases: microsomes
Conditions in all cases: Microsome
[1] = target: T1, Mitochondrial amidoxime-reducing component 1 (Homo sapiens) (UniProt Q5VT66); test: (§1) Specific activity at molybdenum cofactor/metal-free precursor molybopterin bound human recombinant mARC1 expressed in Escherichia coli TP1000 assessed as reduction to benzamidine in reconstituted system containing microsomal cyt b5 and NADH without microsomal NADH cytochrome b5 reductase per mg of protein at 0.5 mM by HPLC analysis
T1 sequence (whole entry): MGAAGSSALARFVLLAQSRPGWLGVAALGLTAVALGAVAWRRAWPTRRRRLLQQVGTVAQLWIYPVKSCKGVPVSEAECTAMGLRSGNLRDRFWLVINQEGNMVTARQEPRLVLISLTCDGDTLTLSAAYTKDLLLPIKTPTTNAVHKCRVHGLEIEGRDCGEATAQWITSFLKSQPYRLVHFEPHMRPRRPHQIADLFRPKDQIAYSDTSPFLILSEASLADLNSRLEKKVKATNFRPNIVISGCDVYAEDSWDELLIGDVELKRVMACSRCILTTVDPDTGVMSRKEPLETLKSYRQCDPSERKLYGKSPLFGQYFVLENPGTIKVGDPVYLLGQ
Outline: (§2)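 His6-tagged human mARC1 expressed in E. coli TP1000 (22 °C, IPTG induction, 1 mM sodium molybdate added) and Ni-NTA purified. Assay mix: 100 µg mARC1, 0.05 U pig liver microsomal NADH cyt b5 reductase, 200 pmol microsomal cyt b5, 0.5 mM N-hydroxylated substrate, 1 mM NADH, 100 mM potassium phosphate pH 6.0. Omitted components as stated per line. Aerobic, 37 °C, 3 min preincubation, NADH start, 15 or 20 min, methanol stop. Product quantified by HPLC; mean ± SD, n=4.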

[2] = target: T1, Mitochondrial amidoxime-reducing component 1 (Homo sapiens); test: as §1, with “containing NADH and” for “containing”, “microsomal NADH” for “microsomal”, “reductase” for “and NADH”, “microsomal” for “microsomal NADH”, “b5” for “b5 reductase”; outline: as §2
[3] = target: T1, Mitochondrial amidoxime-reducing component 1 (Homo sapiens); test: (§3) Specific activity at molybdenum cofactor/metal-free precursor molybopterin bound human recombinant mARC1 expressed in Escherichia coli TP1000 assessed as reduction to benzamidine in complete reconstituted system containing microsomal cyt b5, NADH and microsomal NADH cyt b5 reductase per mg of protein at 0.5 mM by HPLC analysis; outline: as §2
[4] = target: T1, Mitochondrial amidoxime-reducing component 1 (Homo sapiens); test: as §3, with “guanabenz” for “benzamidine”; outline: as §2
[5] = target: T1, Mitochondrial amidoxime-reducing component 1 (Homo sapiens); test: as §3, with “melagatran” for “benzamidine”; outline: as §2
[6] = target: T1, Mitochondrial amidoxime-reducing component 1 (Homo sapiens); test: as §3, with “debrisoquine” for “benzamidine”; outline: as §2
[7] = target: T1, Mitochondrial amidoxime-reducing component 1 (Homo sapiens); test: as §3, with “diminazene” for “benzamidine”; outline: as §2
[8] = target: T1, Mitochondrial amidoxime-reducing component 1 (Homo sapiens); test: as §3, with “diminazene monoamidoxime” for “benzamidine”; outline: as §2
[9] = target: T1, Mitochondrial amidoxime-reducing component 1 (Homo sapiens); test: as §3, with “pentamidine monoamidoxime” for “benzamidine”; outline: as §2
[10] = target: T1, Mitochondrial amidoxime-reducing component 1 (Homo sapiens); test: as §3, with “pentamidine” for “benzamidine”; outline: as §2

Activity [1]: 0.2 nmol/min
Activity [2]: 0.23 nmol/min
Activity [3]: 1.3 nmol/min
SMILES: N/C(=N\O)c1ccccc1

Activity [4]: 20.4 nmol/min
SMILES: N=C(NO)N/N=C/c1c(Cl)cccc1Cl

Activity [5]: 0.48 nmol/min
SMILES: N/C(=N\O)c1ccc(CNC(=O)[C@@H]2CCN2C(=O)[C@H](NCC(=O)O)C2CCCCC2)cc1

Activity [6]: 15.9 nmol/min
SMILES: N/C(=N\O)N1CCc2ccccc2C1

Activity [7]: 0.05 nmol/min
Activity [8]: 4.31 nmol/min
SMILES: N/C(=N\O)c1ccc(/N=N/Nc2ccc(/C(N)=N/O)cc2)cc1

Activity [9]: 0.56 nmol/min
Activity [10]: 0.49 nmol/min
SMILES: N/C(=N\O)c1ccc(OCCCCCOc2ccc(/C(N)=N/O)cc2)cc1

Activity [10]: 6.59 nmol/min
SMILES: N=C(N)c1ccc(OCCCCCOc2ccc(/C(N)=N\O)cc2)cc1
